Results as given in ChEMBL document CHEMBL1130315 (J Med Chem, 1997).

How the values were obtained:
[1] = target: Sodium-dependent dopamine transporter (Rattus norvegicus, UniProt P23977); assay: Binding affinity was evaluated using [3H]WIN-35428 binding to dopamine transporter (DAT) in rat caudate-putamen; assay type: tissue-based
Sigma 2 receptor = assay: Binding affinity was evaluated using [3H]-DTG binding to sigma-2 receptor from rat liver
In short: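 Rat liver membranes (male Sprague-Dawley), 160 μg protein, with 5 nM [3H]DTG plus 1 μM dextrallorphan to mask σ1 sites; 50 mM Tris-HCl pH 8.0, 120 min at 25 °C. Nonspecific binding with 10 μM haloperidol; filtration on poly(ethylenimine)-soaked glass fiber filters, scintillation counting.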

[2] = target: Sodium-dependent dopamine transporter (Rattus norvegicus) (UniProt P23977); assay: Binding constant(Bmax) of [3H]WIN-35428 at saturation in rat caudate-putamen tissue pre-incubated in buffer at 10 uM (Dopamine transporter); assay type: tissue-based
In short: (§1)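 Rat caudate-putamen homogenate in Krebs-HEPES buffer pH 7.4, preincubated 1 h on ice with buffer alone, 100 nM or 10 μM ligand, then washed by two centrifugations. Twelve-point saturation with 0.1–25 nM [3H]WIN 35,428, 1 h on ice; filtration. Bmax and KD fitted by nonlinear least squares across replicate experiments, with standard errors; protein by modified Lowry.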

[3] = target: Sodium-dependent dopamine transporter (Rattus norvegicus) (UniProt P23977); assay: Binding constant(Bmax) of [3H]WIN-35428 at saturation in rat caudate-putamen tissue pre-incubated in buffer (Dopamine transporter); assay type: tissue-based; in short: as §1
[4] = target: Sodium-dependent dopamine transporter (Rattus norvegicus) (UniProt P23977); assay: Binding constant(Bmax) of [3H]WIN-35428 at saturation in rat caudate-putamen tissue preincubated in buffer at 100 nM (Dopamine transporter); assay type: tissue-based; in short: as §1

Sequence of Sodium-dependent dopamine transporter (Rattus norvegicus) (P23977 whole entry): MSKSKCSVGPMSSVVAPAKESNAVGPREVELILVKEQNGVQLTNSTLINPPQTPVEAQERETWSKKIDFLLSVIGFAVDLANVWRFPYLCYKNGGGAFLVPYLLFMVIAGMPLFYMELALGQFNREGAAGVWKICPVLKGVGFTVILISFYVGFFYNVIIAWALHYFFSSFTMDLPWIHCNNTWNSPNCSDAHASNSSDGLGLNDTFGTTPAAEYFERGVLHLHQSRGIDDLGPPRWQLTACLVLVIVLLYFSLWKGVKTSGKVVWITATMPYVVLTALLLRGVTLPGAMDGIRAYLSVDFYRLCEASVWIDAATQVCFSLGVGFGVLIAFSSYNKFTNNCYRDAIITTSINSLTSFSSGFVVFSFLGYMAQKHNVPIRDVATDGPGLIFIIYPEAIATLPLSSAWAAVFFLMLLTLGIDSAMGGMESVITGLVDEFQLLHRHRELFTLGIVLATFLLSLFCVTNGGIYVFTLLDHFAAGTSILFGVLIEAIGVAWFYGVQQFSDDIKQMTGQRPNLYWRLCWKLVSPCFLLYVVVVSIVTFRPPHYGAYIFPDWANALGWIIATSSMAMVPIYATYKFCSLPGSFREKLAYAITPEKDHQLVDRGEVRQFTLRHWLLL
Sequence of Sodium-dependent dopamine transporter (P23977 whole entry): as above

SMILES	IC50 [1]	IC50 (Sigma 2 receptor)	Bmax (fM (mg of protein)-1) [2]	Bmax (fM (mg of protein)-1) [3]	Bmax (fM (mg of protein)-1) [4]
CC1CN(CCCn2c3ccccc3c3cc(N=C=S)ccc32)CC(C)N1C (stereo not drawn)	1330 nM	–	–	–	–
CC1CN(CCCn2c3ccccc3c3ccccc32)CC(C)N1CCN=C=S (stereo not drawn)	1250 nM	1440 nM	–	–	–
C[C@H]1CN(CCCn2c3ccccc3c3ccccc32)C[C@H](C)N1C	244 nM	294 nM	–	–	–
CC1CN(CCCn2c3ccccc3c3ccccc32)CC(C)N1CCCCCCN=C=S (stereo not drawn)	–	211 nM	6.65	537	167
CC1CN(CCCn2c3ccccc3c3ccccc32)CC(C)N1CCCN=C=S (stereo not drawn)	523 nM	877 nM	–	–	–
C[C@@H]1CN(CCCn2c3ccccc3c3ccccc32)C[C@H](C)N1 [RIMCAZOLE]	57.6 nM	386 nM	–	–	–
